The values that follow come from ChEMBL document CHEMBL1149663, “Design, synthesis and biological evaluation of 1,4-benzodiazepine-2,5-dione-based HDAC inhibitors” (Bioorg Med Chem Lett, 2007).

The nature of assay [1]: (§1) Antiproliferative activity against H661 cells after 48 hrs by XTT assay. Format: functional, cell-based. The conditions noted are these: Homo sapiens, NCI-H661, 48 h. A digest of the protocol:
(§2)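 Non-small cell lung cancer H661 cells were treated for 48 h, and proliferation was read by XTT assay as % of untreated control. Each analogue was run in three to four independent experiments, each in triplicate. IC50 was taken from the proliferation curves as the concentration giving 50% inhibition of proliferation.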
(Formazan colour is commonly taken as a measure of viable cells.)

The nature of assay [2]: Antiproliferative activity against H661 cells at 5 uM after 48 hrs by XTT assay. Format: functional, Homo sapiens, NCI-H661. In a few lines:
as §2

In assay [3] the test system is NCI-H661. Described as §1. The assay is classed as functional, cell-based. To be noted: Homo sapiens. A digest of the protocol: as §2

Each structure is given as a SMILES string. Calls of active or inactive are those of the source. No cut-off for these calls is given here.

Usually IC50 stands for the concentration that inhibits the measured activity by half. In the case of `CC(/C=C/C(=O)NO)=C\[C@@H](C)C(=O)c1ccc(N(C)C)cc1` [TRICHOSTATIN], in assay [1], the IC50 turned out to be 0.085 µM.
The molecule `Cc1cc(C)cc(CN2C(=O)[C@H](Cc3ccccc3)N(CCCCCC(=O)NO)C(=O)c3ccccc32)c1` came in with an IC50 in assay [1] of 8 µM. The Activity in assay [2] turned out to be 80%.
As to `CN1C(=O)[C@H](Cc2ccccc2)N(CCCCCC(=O)NO)C(=O)c2ccccc21`, the result in assay [3] was inactive.
Take `O=C(CCCCCN1C(=O)c2ccccc2N(Cc2cccc3ccccc23)C(=O)[C@@H]1Cc1ccccc1)NO`: it took 16 µM to reach half-maximal inhibition in assay [1] (IC50). In other words, the double-digit micromolar range.
Regarding `O=C(CC/C=C/CN1C(=O)c2ccccc2N(Cc2ccccc2)C(=O)[C@@H]1Cc1ccccc1)NO`, inhibition in assay [1] was half-maximal at 8 µM (IC50). The molecule also returned an Activity in assay [2] of 80%.
As for `Cc1cc(C)cc(CN2C(=O)[C@H](Cc3ccccc3)N(C/C=C/CCC(=O)NO)C(=O)c3ccccc32)c1`, it took 17 µM to reach half-maximal inhibition in assay [1] (IC50).
Consider `O=C(CCCCCN1C(=O)c2ccccc2N(Cc2ccccc2)C(=O)[C@@H]1Cc1ccccc1)NO`, for which, in assay [1], the IC50 is 6 µM. In assay [2], this molecule returned an Activity of 40%.
